Results on eleven compounds are retold here after ChEMBL document CHEMBL1255226 (J Med Chem, 2010).

Series [1] is described as follows: Volume of distribution at steady state in C57BL/6 mouse at 1 mg/kg, iv. Type of series: ADME, organism-based. Further details: dose 1 mg/kg, route intravenous. To be noted: in vivo, read-out: Vdss.
The nature of series [2]: Tmax in Swiss albino mouse at 10 mg, ip. Type of series: ADME, organism-based. To be noted: in vivo.
Series [3] concerns the target Phosphatidylinositol 4-kinase alpha (Homo sapiens, UniProt P42356). As to the kind of experiment: Inhibition of PI4Kalpha. In a few lines:
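Biochemical LanthaScreen enzymatic lipid kinase assay run as an outsourced profiling service. Inhibitor at 10 concentrations, three-fold serial dilutions starting from 1 μM. ATP at the apparent ATP Km for the assay. IC50 derived from the dose-response.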

Series [4] can be described thus: Cmax in C57BL/6 mouse at 10 mg/kg, po. Type of series: ADME, organism-based. Further details: dose 10 mg/kg, route oral. To be noted: in vivo.
Series [5] is described as follows: Cmax in C57BL/6 mouse at 1 mg/kg, iv. On the set-up: dose 1 mg/kg, route intravenous. To be noted: in vivo. The series is classed as ADME, organism-based.
A short description of series [6]: AUC in C57BL/6 mouse at 10 mg/kg, po. The series is classed as ADME, organism-based. Further details: dose 10 mg/kg, route oral. To be noted: plasma.
Series [7] can be described thus: Mean retention time in C57BL/6 mouse at 10 mg/kg, po. On the set-up: dose 10 mg/kg, route oral. The series is classed as ADME, organism-based. The note with it: in vivo.
The nature of series [8]: Tmax in C57BL/6 mouse at 10 mg/kg, po. Type of series: ADME, organism-based. On the set-up: dose 10 mg/kg, route oral. To be noted: in vivo.
The test system of series [9] is Mus musculus. As to the kind of experiment: In vivo inhibition of mTOR complex 2 in C57BL/6 mouse assessed as reduction of Akt1 phosphorylation at S473 at 20 mg/kg, ip after 2 to 3 hrs by Western blotting.
Series [10] deals with Mus musculus. As to the kind of experiment: In vivo inhibition of mTOR complex 1 in C57BL/6 mouse lung assessed as reduction of S6 phosphorylation at S235/236 at 20 mg/kg, ip after up to 6 hrs by Western blotting. Type of series: functional, organism-based. On the set-up: dose 20 mg/kg. In a few lines:
(§1)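 They received a single IP dose of 20 mg/kg (NMP stock diluted 1:4 with 50% PEG400) for 2, 6 or 10 h; vehicle controls were dosed for 10 h. Mice were re-fed 1 h before sacrifice. Liver and lung were sonicated in HEPES pH 7.4 lysis buffer with phosphatase and protease inhibitors. Lysates were Bradford-normalized and immunoblotted for Akt S473 and S6 S235/236.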
(A western blot detects proteins with antibodies after separation by electrophoresis.)

The nature of series [11]: Mean retention time in C57BL/6 mouse at 1 mg/kg, iv. Further details: dose 1 mg/kg, route intravenous. To be noted: in vivo. Type of series: ADME, organism-based.
Series [12] can be described thus: Cmax in Swiss albino mouse at 10 mg, ip. The note with it: in vivo. The series is classed as ADME, organism-based. On the set-up: dose 10 mg, route intraperitoneal.
Series [13] in a line: AUC in C57BL/6 mouse at 1 mg/kg, iv. The note with it: plasma. On the set-up: dose 1 mg/kg, route intravenous. Type of series: ADME, organism-based.
For series [14], the system named is Mus musculus. As to the kind of experiment: In vivo inhibition of mTOR complex 1 in C57BL/6 mouse liver assessed as reduction of S6 phosphorylation at S235/236 at 20 mg/kg, ip after up to 10 hrs by Western blotting. Further details: dose 20 mg/kg. The series is classed as functional, organism-based. In a few lines: as §1
Series [15] is described as follows: AUC in Swiss albino mouse at 10 mg, ip. The series is classed as ADME, organism-based. The note with it: plasma.
For series [16], the target named is Serine/threonine-protein kinase mTOR (Mus musculus, UniProt Q9JLN9). As to the kind of experiment: Inhibition of mTOR in p53-deficient MEF assessed as phosphorylation of S6K1 at Thr389 by immunoblotting.
The target of series [17] is Serine/threonine-protein kinase mTOR (Homo sapiens, UniProt P42345).
Series [18] has as its target Phosphatidylinositol 4,5-bisphosphate 3-kinase catalytic subunit alpha isoform (Homo sapiens, UniProt P42336, S473D). As to the kind of experiment: Inhibition of PI3Kalpha in human PC3 cells expressing Akt1 S473D mutant assessed as phosphorylation of Akt Thr308 by immunoblotting. Type of series: cell-based, PC-3.

The Tmax is the time at which the peak concentration occurs. Usually IC50 stands for the concentration needed to halve the response being measured. In general, Cmax refers to the peak of the concentration-time curve. As a reminder, the AUC is concentration integrated over time. As usually defined, the MRT is a mean duration of stay, worked out from the concentration-time curve.

Activity calls are given as the source filed them. No cut-off for these calls is given here.

Phosphatidylinositol 4,5-bisphosphate 3-kinase catalytic subunit alpha isoform, sequence (P42336 whole entry, looked up, stated change not applied, canonical isoform): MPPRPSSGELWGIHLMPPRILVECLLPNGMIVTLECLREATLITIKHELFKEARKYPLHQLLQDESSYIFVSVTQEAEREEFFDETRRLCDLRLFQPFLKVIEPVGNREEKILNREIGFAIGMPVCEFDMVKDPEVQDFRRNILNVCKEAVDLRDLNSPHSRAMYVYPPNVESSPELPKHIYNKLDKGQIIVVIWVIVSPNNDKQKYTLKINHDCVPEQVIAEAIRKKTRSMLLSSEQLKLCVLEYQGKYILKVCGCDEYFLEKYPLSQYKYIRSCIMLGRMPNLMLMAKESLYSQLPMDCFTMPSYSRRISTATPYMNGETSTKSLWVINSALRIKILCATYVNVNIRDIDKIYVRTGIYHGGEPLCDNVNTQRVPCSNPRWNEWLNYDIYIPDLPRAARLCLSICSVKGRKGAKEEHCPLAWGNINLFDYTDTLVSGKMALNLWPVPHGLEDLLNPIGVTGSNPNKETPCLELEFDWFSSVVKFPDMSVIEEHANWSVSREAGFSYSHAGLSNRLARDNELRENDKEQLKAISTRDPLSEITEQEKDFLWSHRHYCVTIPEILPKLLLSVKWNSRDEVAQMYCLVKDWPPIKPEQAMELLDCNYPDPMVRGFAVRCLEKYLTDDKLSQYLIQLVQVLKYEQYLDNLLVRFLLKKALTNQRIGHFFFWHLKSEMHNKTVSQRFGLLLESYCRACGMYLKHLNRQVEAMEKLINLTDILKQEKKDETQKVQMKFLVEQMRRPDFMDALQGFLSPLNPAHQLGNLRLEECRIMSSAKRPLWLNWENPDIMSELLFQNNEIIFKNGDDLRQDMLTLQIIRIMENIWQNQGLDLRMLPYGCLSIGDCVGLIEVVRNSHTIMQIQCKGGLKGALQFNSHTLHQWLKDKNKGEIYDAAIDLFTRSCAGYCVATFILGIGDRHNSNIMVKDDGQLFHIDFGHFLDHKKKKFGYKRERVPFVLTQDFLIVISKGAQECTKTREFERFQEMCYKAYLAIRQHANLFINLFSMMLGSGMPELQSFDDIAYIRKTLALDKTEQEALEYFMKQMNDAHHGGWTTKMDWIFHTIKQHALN
Phosphatidylinositol 4-kinase alpha, sequence (P42356 whole entry): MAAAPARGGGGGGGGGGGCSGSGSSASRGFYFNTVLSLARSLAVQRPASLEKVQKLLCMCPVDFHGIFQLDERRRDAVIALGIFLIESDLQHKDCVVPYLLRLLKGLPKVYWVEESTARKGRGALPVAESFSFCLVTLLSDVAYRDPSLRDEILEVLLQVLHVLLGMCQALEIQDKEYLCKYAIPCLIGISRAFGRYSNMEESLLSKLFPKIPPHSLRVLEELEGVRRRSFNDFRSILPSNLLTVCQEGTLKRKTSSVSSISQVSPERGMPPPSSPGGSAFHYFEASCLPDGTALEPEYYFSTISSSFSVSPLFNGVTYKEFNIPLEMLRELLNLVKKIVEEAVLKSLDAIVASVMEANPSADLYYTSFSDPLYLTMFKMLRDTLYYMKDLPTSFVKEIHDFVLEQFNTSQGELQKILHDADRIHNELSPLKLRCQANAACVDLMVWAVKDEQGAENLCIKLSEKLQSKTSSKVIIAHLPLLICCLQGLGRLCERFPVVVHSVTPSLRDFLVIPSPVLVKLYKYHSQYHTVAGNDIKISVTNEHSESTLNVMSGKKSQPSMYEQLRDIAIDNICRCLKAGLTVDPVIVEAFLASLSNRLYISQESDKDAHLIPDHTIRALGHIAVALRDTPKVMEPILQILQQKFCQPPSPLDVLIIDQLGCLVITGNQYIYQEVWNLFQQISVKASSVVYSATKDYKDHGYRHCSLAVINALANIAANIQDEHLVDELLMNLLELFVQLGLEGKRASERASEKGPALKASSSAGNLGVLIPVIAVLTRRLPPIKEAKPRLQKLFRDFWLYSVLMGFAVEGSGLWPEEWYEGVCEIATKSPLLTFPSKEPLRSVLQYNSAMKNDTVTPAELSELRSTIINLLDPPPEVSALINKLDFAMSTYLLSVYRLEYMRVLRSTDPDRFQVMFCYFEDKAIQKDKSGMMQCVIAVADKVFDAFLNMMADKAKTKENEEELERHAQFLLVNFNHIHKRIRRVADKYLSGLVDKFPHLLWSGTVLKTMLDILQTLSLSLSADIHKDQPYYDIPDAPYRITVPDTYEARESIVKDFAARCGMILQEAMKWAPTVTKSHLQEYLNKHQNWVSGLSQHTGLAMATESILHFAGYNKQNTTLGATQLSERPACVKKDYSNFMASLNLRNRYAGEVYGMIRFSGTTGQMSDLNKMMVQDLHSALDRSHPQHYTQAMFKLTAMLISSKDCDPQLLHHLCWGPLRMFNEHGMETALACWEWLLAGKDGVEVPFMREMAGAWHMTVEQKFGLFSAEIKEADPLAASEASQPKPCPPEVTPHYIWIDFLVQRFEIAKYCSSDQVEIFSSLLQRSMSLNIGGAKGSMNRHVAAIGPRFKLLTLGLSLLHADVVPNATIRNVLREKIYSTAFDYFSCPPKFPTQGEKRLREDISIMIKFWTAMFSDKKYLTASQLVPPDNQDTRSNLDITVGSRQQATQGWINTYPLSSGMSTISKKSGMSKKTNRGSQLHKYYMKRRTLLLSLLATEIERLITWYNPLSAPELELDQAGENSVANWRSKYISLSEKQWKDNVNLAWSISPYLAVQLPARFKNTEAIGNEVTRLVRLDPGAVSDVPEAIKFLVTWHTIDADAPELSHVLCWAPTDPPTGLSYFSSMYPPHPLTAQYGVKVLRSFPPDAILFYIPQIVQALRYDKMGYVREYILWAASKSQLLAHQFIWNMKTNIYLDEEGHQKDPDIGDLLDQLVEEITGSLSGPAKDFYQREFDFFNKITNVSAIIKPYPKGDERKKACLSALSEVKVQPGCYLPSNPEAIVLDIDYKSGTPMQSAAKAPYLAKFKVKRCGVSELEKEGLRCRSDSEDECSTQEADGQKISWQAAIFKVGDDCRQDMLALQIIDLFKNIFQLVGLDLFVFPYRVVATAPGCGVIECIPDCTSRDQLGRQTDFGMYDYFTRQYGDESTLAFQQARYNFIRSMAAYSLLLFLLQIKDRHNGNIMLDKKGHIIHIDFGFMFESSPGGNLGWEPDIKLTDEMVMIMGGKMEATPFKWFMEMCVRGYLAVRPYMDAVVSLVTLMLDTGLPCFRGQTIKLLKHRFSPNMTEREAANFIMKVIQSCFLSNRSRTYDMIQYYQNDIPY

Take `CCC(=O)N1CCN(c2ccc(-n3c(=O)ccc4cnc5ccc(-c6cnc7ccccc7c6)cc5c43)cc2C(F)(F)F)CC1` [TORIN1]: the Vd in [1] was 0.59 L/kg. The figures for the time to peak (Tmax) in series [2] and in series [8] were 4.8 min and 15 min, respectively. This compound came in with an IC50 in series [3] of over 10000 nM. In addition, the peak concentration (Cmax) in [4] is 223 ng/mL; in series [5], 2760 ng/mL; in series [12] it was 5120 ng/mL. Further, the exposure (AUC) in series [6] was found to be 396 ng·h/mL; in series [13], 720 ng·h/mL; in series [15], 5720 ng·h/mL. For the same compound, the mean residence time (MRT) in series [7] worked out at 90.6 min; in [11], 25.8 min. Moreover, the inhibition result with Mus musculus [9], in the series on Mus musculus [10] and with Mus musculus [14] was “Active” throughout.

As to `CCC(=O)N1CCN(c2ccc(-n3c(=O)n(C)c(=O)c4cnc5ccc(-c6cnc7ccccc7c6)cc5c43)cc2C(F)(F)F)CC1`, the half-maximal inhibitory concentration (IC50) in [16] amounted to 300 nM.

Take `CCC(=O)N1CC=C(c2ccc(-n3c(=O)ccc4cnc5ccc(-c6cnc7ccccc7c6)cc5c43)cc2C(F)(F)F)CC1`: the IC50 in [16] is 30 nM.

For `CCC(=O)N1CCN(c2ccc(N3C(=O)OCc4cnc5ccc(-c6cnc7ccccc7c6)cc5c43)cc2C(F)(F)F)CC1`, in series [16], the half-maximal inhibitory concentration (IC50) is over 300 nM.

In the case of `CCC(=O)N1CCN(c2ccc(-n3c(=O)cc(C)c4cnc5ccc(-c6cnc7ccccc7c6)cc5c43)cc2C(F)(F)F)CC1`, the IC50 in [16] is over 300 nM.

On to `CC(=O)N1CCN(c2ccc(-n3c(=O)ccc4cnc5ccc(-c6cnc7ccccc7c6)cc5c43)cc2C(F)(F)F)CC1`, for which the half-maximal inhibitory concentration (IC50) in [17] was 5.4 nM; in series [16] it was 3 nM; in series [18] it was over 300 nM.

For `CCC(=O)N1CCN(c2ccc(-n3c(=O)c(C)cc4cnc5ccc(-c6cnc7ccccc7c6)cc5c43)cc2C(F)(F)F)CC1`, the IC50 in [16] was found to be 100 nM.

Take `O=C(O)N1CCN(c2ccc(Nc3ccnc4ccc(-c5cnc6ccccc6c5)cc34)cc2C(F)(F)F)CC1`: the IC50 in series [16] and in series [18] was over 300 nM in each case.

With `O=C(CN1CCOCC1)N1CCC(c2ccc(-n3c(=O)ccc4cnc5ccc(-c6cnc7ccccc7c6)cc5c43)cc2C(F)(F)F)CC1`, in series [16], the IC50 was 5 nM.

Consider `CN(C)CCC(=O)N1CCN(c2ccc(Nc3ccnc4ccc(-c5cnc6ccccc6c5)cc34)cc2C(F)(F)F)CC1`, for which the half-maximal inhibitory concentration (IC50) in series [16] and in series [18] was over 300 nM in each case.

`CCC(=O)N1CCN(c2ccc(N3C(=O)NCc4cnc5ccc(-c6cnc7ccccc7c6)cc5c43)cc2C(F)(F)F)CC1`: the IC50 in series [16] was over 300 nM.
